How the values were obtained:
Format in all cases: subcellular
[1] = Binding affinity to NET in Sprague-Dawley rat brain synaptosomes assessed as induction of [3H]MPP+ release by liquid scintillation counting method
How it was run: (§1)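 Rat synaptosomes with 1 μM reserpine in all buffers; SERT and NET from whole brain minus caudate and cerebellum (900 μg/mL protein), DAT from caudate (90 μg/mL). Preloaded 1 h in Krebs-phosphate buffer with 5 nM [3H]5-HT (SERT) or 9 nM [3H]MPP+ (NET, DAT), with unlabeled blockers of competing transporters. Eight-point curves, 10–10,000 nM, triplicate, 3 occasions. Filtration, scintillation counting; EC50 by non-linear regression.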

[2] = target: Sodium-dependent serotonin transporter (Rattus norvegicus, UniProt P31652); test: Binding affinity to SERT in Sprague-Dawley rat brain synaptosomes assessed as induction of [3H]5-HT release by liquid scintillation counting method; how it was run: as §1
[3] = target: Sodium-dependent dopamine transporter (Rattus norvegicus) (UniProt P23977); test: Binding affinity to DAT in Sprague-Dawley rat brain synaptosomes assessed as induction of [3H]MPP+ release by liquid scintillation counting method relative to control
How it was run: (§2)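 Release measured in rat synaptosomes preloaded 1 h with 5 nM [3H]5-HT (SERT) or 9 nM [3H]MPP+ (NET, DAT), with reserpine and unlabeled blockers; test drug 10–10,000 nM. Efficacy is % of maximal release, defined as release by tyramine: 100 μM for SERT, 10 μM for DAT and NET. Filtration and scintillation counting; n = 3–4 experiments in triplicate.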

[4] = target: Sodium-dependent dopamine transporter (Rattus norvegicus, UniProt P23977); test: Binding affinity to DAT in Sprague-Dawley rat brain synaptosomes assessed as induction of [3H]MPP+ release by liquid scintillation counting method; how it was run: as §1
Rattus norvegicus [5] = species on record: Rattus norvegicus; test: Binding affinity to NET in Sprague-Dawley rat brain synaptosomes assessed as induction of [3H]MPP+ release by liquid scintillation counting method relative to control; how it was run: as §2
[6] = target: Sodium-dependent serotonin transporter (Rattus norvegicus) (UniProt P31652); test: Binding affinity to SERT in Sprague-Dawley rat brain synaptosomes assessed as induction of [3H]5-HT release by liquid scintillation counting method relative to control; how it was run: as §2
Rattus norvegicus [7] = species on record: Rattus norvegicus; test: Selectivity index, ratio of EC50 for DAT in Sprague-Dawley rat brain synaptosomes to EC50 for SERT in Sprague-Dawley rat brain synaptosomes
Rattus norvegicus [8] = species on record: Rattus norvegicus; test: Selectivity index, ratio of EC50 for NET in Sprague-Dawley rat brain synaptosomes to EC50 for SERT in Sprague-Dawley rat brain synaptosomes

Chain of Sodium-dependent dopamine transporter (P23977 whole entry): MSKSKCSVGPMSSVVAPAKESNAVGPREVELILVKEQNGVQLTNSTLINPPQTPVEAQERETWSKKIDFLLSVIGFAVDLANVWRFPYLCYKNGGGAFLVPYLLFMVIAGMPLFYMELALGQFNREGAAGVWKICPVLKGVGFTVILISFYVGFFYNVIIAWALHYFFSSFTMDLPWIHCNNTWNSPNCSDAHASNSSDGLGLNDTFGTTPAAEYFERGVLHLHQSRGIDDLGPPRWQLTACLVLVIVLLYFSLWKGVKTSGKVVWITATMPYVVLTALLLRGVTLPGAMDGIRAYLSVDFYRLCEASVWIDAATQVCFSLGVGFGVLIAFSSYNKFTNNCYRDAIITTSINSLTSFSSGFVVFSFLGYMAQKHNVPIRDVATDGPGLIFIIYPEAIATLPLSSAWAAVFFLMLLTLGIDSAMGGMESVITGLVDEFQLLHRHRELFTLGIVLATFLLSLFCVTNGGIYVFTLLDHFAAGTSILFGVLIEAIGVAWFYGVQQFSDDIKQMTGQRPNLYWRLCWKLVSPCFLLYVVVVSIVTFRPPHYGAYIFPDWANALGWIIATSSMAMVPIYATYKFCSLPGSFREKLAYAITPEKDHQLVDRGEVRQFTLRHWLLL
Chain of Sodium-dependent dopamine transporter (Rattus norvegicus) (P23977 whole entry): as above
Chain of Sodium-dependent serotonin transporter (P31652 whole entry): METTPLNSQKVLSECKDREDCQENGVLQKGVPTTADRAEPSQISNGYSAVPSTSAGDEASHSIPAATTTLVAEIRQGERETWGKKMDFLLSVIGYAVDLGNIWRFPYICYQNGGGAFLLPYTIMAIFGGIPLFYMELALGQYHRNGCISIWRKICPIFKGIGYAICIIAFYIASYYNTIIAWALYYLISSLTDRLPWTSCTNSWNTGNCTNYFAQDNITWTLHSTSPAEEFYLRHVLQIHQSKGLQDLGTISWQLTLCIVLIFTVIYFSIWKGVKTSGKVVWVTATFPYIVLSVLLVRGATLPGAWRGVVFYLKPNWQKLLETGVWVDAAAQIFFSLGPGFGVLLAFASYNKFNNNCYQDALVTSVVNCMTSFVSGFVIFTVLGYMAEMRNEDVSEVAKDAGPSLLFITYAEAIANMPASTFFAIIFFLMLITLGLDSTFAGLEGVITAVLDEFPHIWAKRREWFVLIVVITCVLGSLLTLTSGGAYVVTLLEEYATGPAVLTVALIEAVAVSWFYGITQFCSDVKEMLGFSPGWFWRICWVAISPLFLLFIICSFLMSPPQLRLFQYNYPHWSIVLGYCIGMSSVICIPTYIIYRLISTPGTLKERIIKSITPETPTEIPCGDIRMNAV
Chain of Sodium-dependent serotonin transporter (Rattus norvegicus) (P31652 whole entry): as above

Structure (SMILES) | EC50 [1] [nM] | EC50 [2] [nM] | %max [3] [%] | EC50 [4] [nM] | %max (Rattus norvegicus [5]) [%] | %max [6] [%] | Ratio EC50 (Rattus norvegicus [7]) | Ratio EC50 (Rattus norvegicus [8])
CN[C@@H](C)Cc1ccc2c(c1)OCCO2 | 239 | 91 | 103 | 276 | 94 | 96 |  | 
CN[C@H](C)Cc1ccc2c(c1)OCCO2 | 1950 | 573 | 106 | 14600 | 85 | 97 |  | 
CNC(C)Cc1ccc2c(c1)OCCO2 (racemic) | 325 | 117 | 108 | 597 | 91 | 102 | 6 | 3
CNC(C)C(=O)c1ccc2c(c1)OCCO2 (racemic) | 327 | 347 | 105 | 496 | 84 | 105 |  | 
CNC(C)C(=O)c1ccc2c(c1)OCO2 (racemic) [METHYLONE] | 152 | 242 |  | 133 |  |  |  | 
CNC(C)Cc1ccc2c(c1)OCO2 (racemic) [MIDOMAFETAMINE] | 72 | 61 | 99 | 75 | 95 | 98 |  | 

From ChEMBL document CHEMBL3603823, “Ethylenedioxy homologs of N-methyl-(3,4-methylenedioxyphenyl)-2-aminopropane (MDMA) and its corresponding cathinone analog methylenedioxymethcathinone: Interactions with transporters for serotonin, dopamine, and norepinephrine” (Bioorg Med Chem, 2015)
